pIC50, pKi: −log10 of the molar value.

Assay [1] is filed under the species Cavia porcellus. The assay can be described thus: Opioid antagonist activity in guinea pig ileum assay. Format: functional. To be noted: read-out: pA2 (converted). In short, it runs like this: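 Guinea pig ileum antagonism: tissue incubated 10 min with peptide (10 μM where stated), then given […]. Shift measured relative to the agonist IC50 obtained without test peptide.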

The species named for assay [2] is Cavia porcellus. The assay can be described thus: The opioid activity by guinea pig ileum assay. Format: functional. In short, it runs like this: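 Guinea pig ileum twitch assay with cumulative peptide additions to the bath. IC50 values are means from three to six replicates using tissues from different animals.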
Assay [3] deals with T1, Kappa-type opioid receptor (Cavia porcellus, UniProt P41144). Nature of the assay: Affinity against Opioid receptor kappa 2 was determined by measuring the inhibition of [3H]bremazocine binding to guinea pig cerebellar membranes. The arrangement: species or system Cerebellum, Membrane.
The target in assay [4] is Delta-type opioid receptor (Rattus norvegicus, UniProt P33533). The assay can be described thus: Affinity against Opioid receptor delta 1 was determined by measuring the inhibition of [3H]DPDPE binding to rat forebrain membranes. It counts as cell membranes, Membrane. In short, it runs like this:
(§1)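 Rat forebrain membranes in 50 mM Tris pH 7.7, incubated 5 h at 4 °C. Final 10 μM bestatin, 30 μM captopril and 50 μM L-leucyl-L-leucine. Nonspecific binding defined with 10 μM levorphanol ([3H]DAMGO) or 10 μM unlabeled DPDPE ([3H]DPDPE). Competition curves fitted by nonlinear regression. Ratios use the lowest Ki as denominator.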

For assay [5], the target named is T1, Kappa-type opioid receptor. The assay can be described thus: Affinity against Opioid receptor kappa 3 was determined by measuring the inhibition of [3H]NalBzoH binding to […].
Assay [6] concerns the target T1, Kappa-type opioid receptor. Nature of the assay: Binding affinity towards Opioid receptor kappa 1 using [3H]diprenorphine as radioligand in guinea pig cerebellar membrane in absence of 120 mM NaCl + 50 uM Gpp(NH)p. It counts as cell membranes, Cerebellum. In short, it runs like this: (§2)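 Guinea pig cerebellar membranes prepared in 50 mM Tris pH 7.4. [3H]diprenorphine at 0.3 nM final, 60 min at 25 °C, with 10 μM bestatin, 1 mM Leu-Leu and 100 nM DAMGO. Run without or with 120 mM NaCl plus 50 μM Gpp(NH)p. Nonspecific binding with 1 μM Dyn A-(1–13)NH2. Filtration over polyethyleneimine-soaked filters; shift expressed as IC50(+)/IC50(–).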

In assay [7] the target is T1, Kappa-type opioid receptor. The assay can be described thus: Binding affinity towards Opioid receptor kappa 1 using [3H]diprenorphine as radioligand in guinea pig cerebellar membrane in presence of 120 mM NaCl + 50 uM Gpp(NH)p. It counts as cell membranes, Cerebellum. In short, it runs like this:
as §2

Assay [8] addresses T1, Kappa-type opioid receptor. Nature of the assay: Affinity against Opioid receptor kappa 1 was determined by measuring the inhibition of [3H]U-69593 binding to guinea pig […].
Assay [9] in a line: IC50 ratio measured as the IC50(presence of 50 uM of Gpp(NH)p)/IC50 (absence of 50 uM of Gpp(NH)p). In short, it runs like this:
as §2

The target in assay [10] is T2, Opioid receptors; mu/kappa/delta (Homo sapiens) (UniProt P41145+P41143+P35372). The assay can be described thus: Ki ratio is measured as the Ki values of kappa/mu/delta receptors; 1/8.8/41. It counts as protein assay. In short, it runs like this: (§3)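 Rat forebrain membranes in 50 mM Tris pH 7.7, incubated 5 h at 4 °C. Final 10 μM bestatin, 30 μM captopril and 50 μM L-leucyl-L-leucine. Nonspecific binding defined with 10 μM levorphanol ([3H]DAMGO) or 10 μM unlabeled DPDPE ([3H]DPDPE). Competition curves fitted by nonlinear regression. IC50 converted to Ki by Cheng–Prusoff with KD 0.314 nM (DAMGO) and 7.63 nM (DPDPE). Ratios use the lowest Ki as denominator.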

Assay [11] addresses Kappa-type opioid receptor (Homo sapiens) (UniProt P41145). Nature of the assay: Ki ratio is measured as the Ki values of kappa-1/kappa.2/kappa.3 receptors; 1/233/5.3. In short, it runs like this: (§4)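 Hartley guinea pig whole-brain homogenate in 50 mM Tris-HCl pH 7.7 (6.67 mg wet tissue/mL; 5 mM EDTA for NalBzoH). Radioligands ~1 nM: [3H]U69,593 (κ1); [3H]bremazocine plus 100 nM DAMGO, DSLET and U69,593 (κ2); [3H]NalBzoH plus 100 nM U69,593 (κ3). Test peptide 10⁻⁵–10⁻¹¹ M, 1 h at 25 °C, with bacitracin/bestatin/thiorphan. Nonspecific binding: 1 μM U69,593, 10 μM bremazocine or NalBzoH. Filtration; Ki via Cheng–Prusoff.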

A further assay concerns the target Mu-type opioid receptor (Rattus norvegicus, UniProt P33535). Nature of the assay: Affinity against Opioid receptor mu 1 was determined by measuring the inhibition of [3H]DAMGO binding to rat forebrain membranes. It counts as cell membranes, Membrane. In short, it runs like this: as §1
Assay [12] addresses T1, Kappa-type opioid receptor. Nature of the assay: Affinity against Opioid receptor kappa 1 was determined by measuring the inhibition of [3H]bremazocine binding to guinea pig cerebellar membranes. In short, it runs like this:
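Guinea pig cerebellar membranes with [3H]bremazocine in 20 mM HEPES pH 7.4, 3 h at 4 °C. 100 nM DAMGO and 100 nM bestatin present; nonspecific binding with 10 μM Dyn A-(1–13)NH2. Competition curves fitted by nonlinear regression. Selectivity ratios use the lowest Ki as denominator.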

For assay [13], the target named is T2, Opioid receptors; mu/kappa/delta (Homo sapiens). Nature of the assay: Ki ratio is measured as the Ki values of kappa/mu/delta receptors; 1/21/880. It counts as protein assay. In short, it runs like this:
as §3

Assay [14] concerns the target Kappa-type opioid receptor (Homo sapiens) (UniProt P41145). The assay can be described thus: Ki ratio is measured as the Ki values of kappa-1/kappa.2/kappa.3 receptors; 1/150/17. In short, it runs like this:
as §4

For assay [15], the target named is T2, Opioid receptors; mu/kappa/delta (Homo sapiens). The assay can be described thus: Ki ratio is measured as the Ki values of kappa/mu/delta receptors; 1/480/27900. It counts as protein assay. In short, it runs like this: as §3

T2 sequence (P35372 whole entry, looked up): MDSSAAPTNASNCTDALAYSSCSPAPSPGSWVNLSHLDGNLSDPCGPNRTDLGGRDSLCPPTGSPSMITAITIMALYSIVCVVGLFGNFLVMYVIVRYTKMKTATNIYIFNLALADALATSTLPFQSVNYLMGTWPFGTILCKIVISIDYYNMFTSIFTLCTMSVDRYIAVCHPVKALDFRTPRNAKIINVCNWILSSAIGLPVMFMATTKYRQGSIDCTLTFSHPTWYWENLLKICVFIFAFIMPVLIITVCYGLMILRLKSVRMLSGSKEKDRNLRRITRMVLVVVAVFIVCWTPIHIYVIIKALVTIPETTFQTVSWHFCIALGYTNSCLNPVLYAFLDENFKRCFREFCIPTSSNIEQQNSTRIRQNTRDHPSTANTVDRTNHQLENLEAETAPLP
T2 sequence (P41143 whole entry, looked up): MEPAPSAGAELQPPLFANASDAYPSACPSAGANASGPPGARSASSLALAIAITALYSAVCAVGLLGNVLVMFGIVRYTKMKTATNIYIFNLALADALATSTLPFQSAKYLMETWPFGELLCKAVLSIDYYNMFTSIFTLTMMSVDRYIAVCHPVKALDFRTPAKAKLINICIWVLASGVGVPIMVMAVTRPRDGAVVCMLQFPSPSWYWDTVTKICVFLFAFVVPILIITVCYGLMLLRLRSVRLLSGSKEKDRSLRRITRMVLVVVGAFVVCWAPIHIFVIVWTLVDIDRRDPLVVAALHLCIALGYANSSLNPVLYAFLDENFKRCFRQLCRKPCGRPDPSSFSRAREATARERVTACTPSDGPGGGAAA
T2 sequence (P41145 whole entry, looked up): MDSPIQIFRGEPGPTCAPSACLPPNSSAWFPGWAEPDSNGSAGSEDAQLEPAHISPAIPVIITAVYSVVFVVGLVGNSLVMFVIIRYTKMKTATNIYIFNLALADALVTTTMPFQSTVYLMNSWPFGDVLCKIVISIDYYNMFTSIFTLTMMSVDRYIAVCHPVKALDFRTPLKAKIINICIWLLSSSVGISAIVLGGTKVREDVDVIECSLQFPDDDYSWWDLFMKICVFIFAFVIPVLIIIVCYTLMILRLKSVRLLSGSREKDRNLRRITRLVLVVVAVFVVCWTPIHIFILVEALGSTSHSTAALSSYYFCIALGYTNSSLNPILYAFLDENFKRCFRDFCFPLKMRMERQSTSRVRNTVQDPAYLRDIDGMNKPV
T1 sequence (P41144 whole entry): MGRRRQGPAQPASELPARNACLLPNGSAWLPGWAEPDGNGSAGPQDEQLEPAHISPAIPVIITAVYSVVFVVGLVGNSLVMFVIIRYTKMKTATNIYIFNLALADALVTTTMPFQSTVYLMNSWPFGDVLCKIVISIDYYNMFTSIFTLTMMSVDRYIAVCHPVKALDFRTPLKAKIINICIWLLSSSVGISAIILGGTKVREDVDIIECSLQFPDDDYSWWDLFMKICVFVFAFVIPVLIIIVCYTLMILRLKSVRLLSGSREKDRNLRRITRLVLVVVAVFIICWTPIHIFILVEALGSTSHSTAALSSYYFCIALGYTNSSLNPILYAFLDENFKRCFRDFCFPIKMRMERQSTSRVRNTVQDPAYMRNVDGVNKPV
Chain of Delta-type opioid receptor (P33533 whole entry): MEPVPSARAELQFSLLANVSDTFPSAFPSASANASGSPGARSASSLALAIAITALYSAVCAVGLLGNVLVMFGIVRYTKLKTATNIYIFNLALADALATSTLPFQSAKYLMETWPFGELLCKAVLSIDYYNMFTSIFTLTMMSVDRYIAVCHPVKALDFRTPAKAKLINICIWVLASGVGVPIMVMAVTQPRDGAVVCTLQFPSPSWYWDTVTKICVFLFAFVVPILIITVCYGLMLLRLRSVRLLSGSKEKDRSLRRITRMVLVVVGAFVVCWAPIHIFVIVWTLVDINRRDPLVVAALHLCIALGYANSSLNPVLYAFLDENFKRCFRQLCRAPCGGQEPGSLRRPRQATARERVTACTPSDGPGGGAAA
Chain of Kappa-type opioid receptor (Homo sapiens) (P41145 whole entry): as the sequence (P41145 whole entry, looked up) above
Chain of Mu-type opioid receptor (P33535 whole entry): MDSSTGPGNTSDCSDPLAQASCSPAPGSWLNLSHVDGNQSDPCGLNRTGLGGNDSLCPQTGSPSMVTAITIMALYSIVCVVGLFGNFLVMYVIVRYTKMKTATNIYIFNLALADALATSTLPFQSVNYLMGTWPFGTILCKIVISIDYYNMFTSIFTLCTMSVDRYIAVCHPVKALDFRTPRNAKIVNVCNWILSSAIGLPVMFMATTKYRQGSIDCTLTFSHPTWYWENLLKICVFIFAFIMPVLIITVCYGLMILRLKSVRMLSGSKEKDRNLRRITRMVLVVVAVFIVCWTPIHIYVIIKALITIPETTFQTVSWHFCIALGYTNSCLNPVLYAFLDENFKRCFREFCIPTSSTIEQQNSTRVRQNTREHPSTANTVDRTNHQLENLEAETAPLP

Consider `CC[C@H](C)[C@H](NC(=O)[C@H](CCCN=C(N)N)NC(=O)[C@H](CCCN=C(N)N)NC(=O)[C@H](CC(C)C)NC(=O)[C@H](Cc1ccccc1)NC(=O)CNC(=O)CNC(=O)[C@@H](N)Cc1ccc(O)cc1)C(=O)N[C@@H](CCCN=C(N)N)C(=O)N1CCC[C@@H]1C(=O)N[C@@H](CCCCN)C(=O)O`, for which the Kb in the assay filed under Cavia porcellus [1] is 63.1 nM.
Turning to `C=CCN(CC=C)[C@@H](Cc1ccc(O)cc1)C(=O)NCC(=O)NCC(=O)N[C@@H](Cc1ccccc1)C(=O)N[C@@H](CC(C)C)C(=O)N[C@@H](CCCN=C(N)N)C(=O)N[C@@H](CCCN=C(N)N)C(=O)N[C@H](C(=O)N[C@@H](CCCN=C(N)N)C(=O)N1CCCC1C(=O)N[C@@H](CCCCN)C(=O)O)[C@@H](C)CC` (stereo in doubt), the pIC50 (in general, the IC50 on a negative log10 scale, so that one unit is a factor of ten) is below 5.52 in the assay filed under Cavia porcellus [2], 5.30 in assay [3], 7.67 in assay [6] and 7.19 in [7]. The values for the pKi in assay [4], in assay [5] and in assay [8] were 6.83, 6.95 and 7.67, respectively. The Ratio in [9] stood at 3.03. Also, the Ki ratio result was “kappa/mu/delta” in assay [10] and “kappa/delta/mu” in [11].
As for `CC[C@H](C)[C@H](NC(=O)[C@H](CCCN=C(N)N)NC(=O)[C@H](CCCN=C(N)N)NC(=O)[C@H](CC(C)C)NC(=O)[C@H](Cc1ccccc1)NC(=O)CNC(=O)CNC(=O)[C@H](Cc1ccc(O)cc1)N(Cc1ccccc1)Cc1ccccc1)C(=O)N[C@@H](CCCN=C(N)N)C(=O)N1CCCC1C(=O)N[C@@H](CCCCN)C(=O)O` (stereo in doubt) [listing 1 of 3 here], the pKi (usually −log10 of the Ki, conventionally taken in molar units) is 5.56 in assay [4], 6.89 at Mu-type opioid receptor and 8.44 in assay [12]. For the same compound, the pIC50 is 7.36 in [6] and 6.41 in assay [7].
As for `C=CCN[C@@H](Cc1ccc(O)cc1)C(=O)NCC(=O)NCC(=O)N[C@@H](Cc1ccccc1)C(=O)N[C@@H](CC(C)C)C(=O)N[C@@H](CCCN=C(N)N)C(=O)N[C@@H](CCCN=C(N)N)C(=O)N[C@H](C(=O)N[C@@H](CCCN=C(N)N)C(=O)N1CCCC1C(=O)N[C@@H](CCCCN)C(=O)O)[C@@H](C)CC` (stereo in doubt), the Kb in the assay filed under Cavia porcellus [1] was 25.1 nM.
With `CC[C@H](C)[C@H](NC(=O)[C@H](CCCN=C(N)N)NC(=O)[C@H](CCCN=C(N)N)NC(=O)[C@H](CC(C)C)NC(=O)[C@H](Cc1ccccc1)NC(=O)CNC(=O)CNC(=O)[C@H](Cc1ccc(O)cc1)N(CC1CC1)CC1CC1)C(=O)N[C@@H](CCCN=C(N)N)C(=O)N1CCCC1C(=O)N[C@@H](CCCCN)C(=O)O` (stereo in doubt), the pIC50 in the assay listed under Cavia porcellus [2] was below 4.00; in assay [3], 6.41; in assay [6], 8.48; in assay [7], 7.54. Also, the Kb in the assay listed under Cavia porcellus [1] is 50.1 nM. In addition, the pKi was 6.78 in assay [4]; 7.35 in assay [5]; 8.41 on Mu-type opioid receptor; 8.58 in assay [8]; 9.72 in assay [12]. For the same compound, in [9], the Ratio was 8.79. For the same compound, the Ki ratio result in assay [13] and in assay [14] was “kappa/mu/delta” throughout.
`CC[C@H](C)[C@H](NC(=O)[C@H](CCCN=C(N)N)NC(=O)[C@H](CCCN=C(N)N)NC(=O)[C@H](CC(C)C)NC(=O)[C@H](Cc1ccccc1)NC(=O)CNC(=O)CNC(=O)[C@H](Cc1ccc(O)cc1)N(Cc1ccccc1)Cc1ccccc1)C(=O)N[C@@H](CCCN=C(N)N)C(=O)N1CCCC1C(=O)N[C@@H](CCCCN)C(=O)O` (stereo in doubt) [listing 2 of 3 here]: the Ratio in assay [9] came out at 9.05.
In the case of `CC[C@H](C)[C@H](NC(=O)[C@H](CCCN=C(N)N)NC(=O)[C@H](CCCN=C(N)N)NC(=O)[C@H](CC(C)C)NC(=O)[C@H](Cc1ccccc1)NC(=O)CNC(=O)CNC(=O)[C@H](Cc1ccc(O)cc1)NCC1CC1)C(=O)N[C@@H](CCCN=C(N)N)C(=O)N1CCCC1C(=O)N[C@@H](CCCCN)C(=O)O` (stereo in doubt), the pIC50 in the assay listed under Cavia porcellus [2] was 8.67; in assay [6] it was 9.39; in assay [7], 7.57. Moreover, the Kb in the assay listed under Cavia porcellus [1] was 50.1 nM. Further, the pKi in [4] is 6.25. In addition, the Ratio in assay [9] worked out at 66.9. Moreover, in [15], the Ki ratio result is “kappa/delta/mu”.
`CC[C@H](C)[C@H](NC(=O)[C@H](CCCN=C(N)N)NC(=O)[C@H](CCCN=C(N)N)NC(=O)[C@H](CC(C)C)NC(=O)[C@H](Cc1ccccc1)NC(=O)CNC(=O)CNC(=O)[C@H](Cc1ccc(O)cc1)N(Cc1ccccc1)Cc1ccccc1)C(=O)N[C@@H](CCCN=C(N)N)C(=O)N1CCCC1C(=O)N[C@@H](CCCCN)C(=O)O` (stereo in doubt) [listing 3 of 3 here] showed a pIC50 in the assay listed under Cavia porcellus [2] of 6.64.

For the origin of these results see ChEMBL document CHEMBL1130124, “Synthesis and opioid activity of [D-Pro10]dynorphin A-(1-11) analogues with N-terminal alkyl substitution” (J Med Chem, 1997).
